Assay results as given in ChEMBL document CHEMBL2151023, “2-Alkynoic fatty acids inhibit topoisomerase IB from Leishmania donovani” (Bioorg Med Chem Lett, 2012).
Activity calls are given as the source filed them. No cut-off for these calls is given here.

Columns and labels:
[1] = system: Leishmania donovani; experiment: Antiprotozoal activity against Leishmania donovani axenic amastigotes; assay type: functional, organism-based
[2] = system: Trypanosoma brucei rhodesiense; experiment: Antiprotozoal activity against Trypanosoma brucei rhodesiense bloodstream forms; assay type: functional, organism-based
[3] = system: Trypanosoma cruzi; experiment: Antiprotozoal activity against intracellular Trypanosoma cruzi amastigotes in rat L6 cells; assay type: functional, organism-based
[4] = system: L6; experiment: Cytotoxicity against rat L6 cells; assay type: cell-based
[5] = system: Leishmania infantum; experiment: Induction of apoptosis in Leishmania infantum promastigotes at 400 uM after 24 hrs by AnnexinV-FITC/propidium iodide based FACS flow cytometry; assay type: functional
Summary of the method: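 L. infantum promastigotes exposed to 400 μM for 24 h, harvested, washed twice in PBS, resuspended at 1×10^6 cells/ml, stained with annexin V-FITC plus propidium iodide for 15 min at room temperature in the dark. Flow cytometry on at least 10,000 gated cells, read as percent of cells per quadrant. Untreated and H2O2-treated cells serve as controls. Representative of three independent trials.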

[6] = Inhibition of human topoisomerase 1B-mediated relaxation of supercoiled pSK DNA after 30 mins by ethidium bromide staining based agarose gel electrophoresis
Summary of the method: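 Plasmid DNA relaxation assay with the enzyme over 30 min at 37 °C, acid at 3.125–100 μM. Reactions stopped with 1% SDS plus proteinase K. Products resolved on agarose and stained with ethidium bromide, scoring supercoiled, nicked and relaxed topoisomer bands.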

[7] = Cytotoxicity against BALB/C mouse macrophages; assay type: cell-based; details: Macrophage
[8] = target: T1, DNA topoisomerase type IB small subunit (Leishmania major) (UniProt Q95Z89); experiment: Inhibition of Leishmania donovani topoisomerase 1B-mediated relaxation of supercoiled pSK DNA at 100 uM after 4 mins by ethidium bromide staining based agarose gel electrophoresis
T1 sequence (whole entry): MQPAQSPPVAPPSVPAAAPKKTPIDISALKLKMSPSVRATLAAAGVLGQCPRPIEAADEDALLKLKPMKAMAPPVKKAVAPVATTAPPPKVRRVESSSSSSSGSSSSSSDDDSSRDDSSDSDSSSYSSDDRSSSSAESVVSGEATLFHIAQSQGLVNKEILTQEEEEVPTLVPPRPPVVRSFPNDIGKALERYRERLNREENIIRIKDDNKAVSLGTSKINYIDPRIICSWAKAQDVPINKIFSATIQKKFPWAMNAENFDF
Summary of the method: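 Stopped with 1% SDS, then digested 1 h at 37°C with 1 mg/ml proteinase K. Extracted with phenol-chloroform and run on 1% agarose containing 40 µg/ml ethidium bromide.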

[9] = target: T1, DNA topoisomerase type IB small subunit (Leishmania major); experiment: Inhibition of Leishmania donovani topoisomerase 1B-mediated relaxation of supercoiled pSK DNA at 100 uM preincubated for 15 mins by ethidium bromide staining based agarose gel electrophoresis
Summary of the method: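 LdTopIB pre-incubated 15 min at 4 °C with 100 µM compound, or with DMSO as control. […] Samples stopped with SDS, digested with proteinase K, phenol-chloroform extracted and resolved on ethidium bromide agarose gel.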

**Q.** With CCCCCCCCCCCCCCCCOP(=O)([O-])OCC[N+](C)(C)C [MILTEFOSINE] as the molecule, how does the IC50 [1] read?
**A.** The IC50 was 0.49 µM.

**Q.** With CCCCCCCCCCCCCCCC#CC(=O)O as the molecule, how does the IC50 [2] read?
**A.** Its IC50 is 64.5 µM.

**Q.** What about the IC50 [3] of the same molecule?
**A.** The IC50 was 48.1 µM.

**Q.** And the IC50 [1]?
**A.** The IC50 was 11 µM.

**Q.** And the IC50 [4]?
**A.** Its IC50 is 20 µM.

**Q.** What about the Activity [5] of the same molecule?
**A.** Its Activity is 1.98%.

**Q.** And the EC50 [6]?
**A.** Its EC50 is 51.9 µM.

**Q.** What about the IC50 [7] of the same molecule?
**A.** Its IC50 is greater than 100 µM.

**Q.** Which IC50 [2] does the source give for CCCCCCCCCCCC#CC(=O)O here?
**A.** The IC50 was 255 µM.

**Q.** What about the IC50 [3] of the same molecule?
**A.** The IC50 was 62.4 µM.

**Q.** And the IC50 [1]?
**A.** The IC50 was 24.7 µM.

**Q.** What about the IC50 [4] of the same molecule?
**A.** The IC50 was 40.9 µM.

**Q.** And the Activity [5]?
**A.** Its Activity is 1.75%.

**Q.** What about the EC50 [6] of the same molecule?
**A.** The EC50 was greater than 100 µM.

**Q.** And the IC50 [7]?
**A.** The IC50 was greater than 100 µM.

**Q.** Which IC50 [4] does the source give for COc1cc([C@@H]2c3cc4c(cc3[C@H](O)[C@H]3COC(=O)[C@H]23)OCO4)cc(OC)c1OC [PODOFILOX] here?
**A.** The IC50 was 0.02 µM.

**Q.** For CCCCCCCCCCCCCCCC(=O)O [PALMITIC ACID], which IC50 [4] is on record?
**A.** Its IC50 is 209 µM.

**Q.** With CC[C@@]1(O)C(=O)OCc2c1cc1n(c2=O)Cc2cc3ccccc3nc2-1 [CAMPTOTHECIN] as the molecule, how does the EC50 [6] read?
**A.** The EC50 was 2 µM.

**Q.** And the IC50 [7]?
**A.** Its IC50 is 0.62 µM.

**Q.** And the inhibition [8]?
**A.** Its inhibition is “inactive”.

**Q.** What about the inhibition [9] of the same molecule?
**A.** The inhibition was “Active”.

**Q.** For O=C(Cn1ccnc1[N+](=O)[O-])NCc1ccccc1 [BENZNIDAZOLE], which IC50 [3] is on record?
**A.** The IC50 was 1.47 µM.
